# UCH37 inh = inhibitors of human UCH37 deubiquitinase, primary screen, biochemical, Ub-AMC cleavage, fluorescence; purified proteasome/UCH37; inhibition, % (no concentration beside the values); 0.33% of 330,000 active;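 active means mean inhibition over replicate wells above about 20%, limit read from the data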;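 further: 0% = compound-free wells with enzyme and 100% = wells lacking proteasome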
#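 Test system – human UCH37 enzyme supplied as purified proteasome complex · Incubation – 30 min preincubation with enzyme, 25 min cleavage at room temperature · Detection – AMC fluorescence from Ub-AMC cleavage, excitation 355 nm, emission 460 nm · Benchmarks – no-proteasome wells (full inhibition) and compound-free wells (no inhibition)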
# NLRP3 yeast inh = NALP3 inflammasome inhibitors in reconstituted yeast, primary screen, luminescence, uHTS; Yeast reconstituted NLRP3/ASC/caspase-1, beta-gal luminescence, 24 h; inhibition, % at 10 µM; 0.39% of 330,000 active;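 active means inhibition of 50% or more; inactive means inhibition below 50%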;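 further: plate controls were induced DMSO wells for no effect and uninduced yeast grown without galactose for full effect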
# ATG4B inh = ATG4B protease inhibitors, primary screen, biochemical, fluorescence, uHTS. Cysteine protease ATG4B (Homo sapiens), Q9Y4P1. ATG4B cleavage of LC3-PLA2, NBD-HPC fluorescence, 1 h. inhibition, % at 8.33 µM. 0.51% of 340,000 active. AID 504462, 2011; in the data active means inhibition above about 40%
# Target sequence (Q9Y4P1 whole entry, looked up): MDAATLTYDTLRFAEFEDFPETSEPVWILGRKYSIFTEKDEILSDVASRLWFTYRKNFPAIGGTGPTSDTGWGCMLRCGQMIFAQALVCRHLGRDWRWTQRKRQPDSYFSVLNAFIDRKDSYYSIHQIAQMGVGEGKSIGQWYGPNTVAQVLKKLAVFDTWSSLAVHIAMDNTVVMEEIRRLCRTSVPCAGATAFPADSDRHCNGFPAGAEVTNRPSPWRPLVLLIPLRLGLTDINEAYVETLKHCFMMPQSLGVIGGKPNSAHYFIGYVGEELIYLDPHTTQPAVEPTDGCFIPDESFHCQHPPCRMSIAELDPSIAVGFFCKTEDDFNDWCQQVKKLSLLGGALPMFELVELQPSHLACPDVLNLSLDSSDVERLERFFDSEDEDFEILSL
# ALR inh = inhibitors of human ALR sulfhydryl oxidase, primary screen, biochemical, H2O2 detection, HRP-luminol luminescence, single point | FAD-linked sulfhydryl oxidase ALR (Homo sapiens), P55789 | purified ALR, DTT oxidation | inhibition, % (concentration not given with the values) | 3.8% of 290,000 active | AID 485317, 2010;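 active means mean replicate inhibition above about 79%, with every replicate also reaching it, limit read from the data; inconclusive means only one of the two criteria met; inactive means mean below limit and not every replicate reaching it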
# NALP1 yeast inh = NALP1 inflammasome inhibitors in reconstituted yeast, colorimetric, S. cerevisiae, triplicate retest; S. cerevisiae NALP1/ASC/caspase-1 growth, X-gal OD620, 72 h; 0.61% of 280,000 active; inhibition, % at 10 µM; in the data active means inhibition mostly above about 24%, no sharp cut-off; inactive means mostly below about 32%
# Calb FLC = C. albicans growth inhibition with fluconazole, primary screen, CaCi-2 strain, Alamar Blue fluorescence; C. albicans CaCi-2 + fluconazole, 48 h; growth inhibition, % (no concentration beside the values); 0.57% of 300,000 active; AID 1979, 2009;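 active means growth inhibition above about 58% in most replicates, limit read from the data, passing the limit was not always enough; inconclusive means exactly half the replicates above a set limit; inactive means most replicates below a set limit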;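 further: all wells also contain fluconazole at 8 µg/ml as a sub-toxic cotreatment; 0% = median of DMSO wells and 100% = median of geldanamycin control wells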
# * = called active by the depositor; i = inactive; ? = inconclusive; . = no result given. The list is not random: actives were taken first. Their share in the collection is about 4.8%.
SMILES,UCH37 inh,NLRP3 yeast inh,ATG4B inh,ALR inh,NALP1 yeast inh,Calb FLC
CCN(CC)c1ccc(CC(=O)NC(C)Cc2ccccc2)cc1 (stereo not given),-3,19,1,100*,-2,-29
COc1cc(/C=N/n2c(C3CCCCC3)n[nH]c2=S)cc(Br)c1O,.,11,-2,83*,-6,0
CC(=O)Nc1cccc(C(C)=NNC(=S)NC(C)C)c1,2,.,.,.,.,.
Cc1ccc(S(=O)(=O)N2CCN(c3nc(CN4CCCC4)nc4sc(C)c(C)c34)CC2)cc1,2,12,34,-4,.,.
CC(Cn1cnc([N+](=O)[O-])n1)=NNC(=O)c1cccc(F)c1,3,.,.,.,.,.
O=C1C(=O)N(CCCN2CCOCC2)C(c2ccc(F)cc2)/C1=C(\O)c1ccc2c(c1)OCCO2 (stereo not given),13,-5,4,9,-7,11
CCn1c(O)c(N=Nc2ccc(Cl)c(C(=O)O)c2)c2ccccc21,20*,3,5,19,.,-2
CC(CC(=O)Nc1ccc2c(c1)OCCO2)=NNC(=O)Cc1ccc(Cl)cc1,2,.,.,.,.,.
O=C(O)c1ccc(/C=N/n2c(C3CCCCC3)n[nH]c2=S)cc1,.,3,-1,98*,-18,-5
COc1cc(C=NNC(=O)c2ccc3c(c2)OCO3)ccc1O,9,.,.,.,.,.
Cc1ccc(NC(=S)NN=C2CCCc3c(C)cc(C)cc32)cc1,2,.,.,.,.,.
O=[N+]([O-])c1ccc(OCC(O)CN2CCN(c3ccccc3F)CC2)cc1 (stereo not given),5,23,-4,-12,46*,-47
O=C(Nc1nnc(-c2ccccn2)o1)c1ccc(Br)cc1,1,14,25,8,10,98*
O=C(CNC(=O)c1ccccc1Br)NN=Cc1ccc(O)cc1,-2,.,.,.,.,.
Cc1nc(C(F)(F)F)c(C(=O)NN=C(N)c2cccnc2)s1,5,.,.,.,.,.
O=C(NC(=S)NNC(=O)c1cccs1)c1ccccc1,10,8,-5,99*,12,0
O=c1c(O[C@H]2O[C@@H](CO)[C@H](O)[C@@H](O)[C@@H]2O)c(-c2ccc(O)cc2)oc2cc(O)cc(O)c12,3,2,-7,87*,.,.
O=C(NNC(=S)NC(=O)c1ccccc1[N+](=O)[O-])c1ccccc1,7,29,-7,12,5,10
COc1cc([N+](=O)[O-])cc(/C=N/NC(=O)c2cc(-c3ccccc3)nc3ccccc23)c1O,.,-23,-3,0,11,89*
Cc1ccccc1CSc1nccn1-c1ccccc1,2,45,11,99*,2,-2
Cc1cc(C)n(CCC(=O)NN=Cc2ccccc2O)n1,-56,.,.,.,.,.
Cc1nn2c(NCCCN(C)C)c3c(nc2c1-c1ccccc1)CCCC3,1,3,0,97*,12,-1
Cc1csc(SCC(=O)Nc2c(C)n(C)n(-c3ccccc3)c2=O)n1,.,0,3,0,-12,-17
CCCCc1n[nH]c2c1C(=NO)CC(C)(C)C2,1,.,.,.,.,.
O=C(/C(=N\O)n1cncn1)c1ccc(Cl)cc1Cl,.,3,14,-2,27,-4
SMILES,UCH37 inh,NLRP3 yeast inh,ATG4B inh,ALR inh,NALP1 yeast inh,Calb FLC
COCCn1c(SCC(=O)c2ccc(Cl)cc2)nnc1C(C)C,1,17,-12,91*,-8,7
CC(=O)N1CCC(c2c[nH]c3ccccc23)CC1,5,2,5,96*,14,7
COc1ccc(C2CC(c3ccccc3)=NN2c2ccccc2)c(C(=O)O)c1OC (stereo not given),i,4,6,99*,14,-32
Cc1cccc(-c2nc(CSCC(=O)N3CCN(Cc4ccc5c(c4)OCO5)CC3)c(C)o2)c1,-3,22,-13,98*,38,-41
CCCNC(=O)CS(=O)Cc1nc(-c2cccc(OC)c2)oc1C (stereo not given),10,11,-17,99*,-2,0
CCOC(=O)C1=C(O)/C(=C/c2ccc(-c3ccccc3C(=O)O)o2)SC1=Nc1ccc(OC)cc1,24*,.,10,.,15,.
NC(=O)c1cc2ccccc2oc1=NNC(=O)c1ccco1,11,.,.,.,.,.
COc1ccc(C(=O)N/N=C(\Cc2ncc[nH]2)c2ccccc2)cc1,.,7,1,87*,-18,98*
